{"source": "paper PMC4928098", "about": "(NeuroImage, 2016)", "key": {"P-gp (ABCB1)": {"biological_target": "P-gp (ABCB1) (Homo sapiens, UniProt P08183)", "sequence (P08183 whole entry)": "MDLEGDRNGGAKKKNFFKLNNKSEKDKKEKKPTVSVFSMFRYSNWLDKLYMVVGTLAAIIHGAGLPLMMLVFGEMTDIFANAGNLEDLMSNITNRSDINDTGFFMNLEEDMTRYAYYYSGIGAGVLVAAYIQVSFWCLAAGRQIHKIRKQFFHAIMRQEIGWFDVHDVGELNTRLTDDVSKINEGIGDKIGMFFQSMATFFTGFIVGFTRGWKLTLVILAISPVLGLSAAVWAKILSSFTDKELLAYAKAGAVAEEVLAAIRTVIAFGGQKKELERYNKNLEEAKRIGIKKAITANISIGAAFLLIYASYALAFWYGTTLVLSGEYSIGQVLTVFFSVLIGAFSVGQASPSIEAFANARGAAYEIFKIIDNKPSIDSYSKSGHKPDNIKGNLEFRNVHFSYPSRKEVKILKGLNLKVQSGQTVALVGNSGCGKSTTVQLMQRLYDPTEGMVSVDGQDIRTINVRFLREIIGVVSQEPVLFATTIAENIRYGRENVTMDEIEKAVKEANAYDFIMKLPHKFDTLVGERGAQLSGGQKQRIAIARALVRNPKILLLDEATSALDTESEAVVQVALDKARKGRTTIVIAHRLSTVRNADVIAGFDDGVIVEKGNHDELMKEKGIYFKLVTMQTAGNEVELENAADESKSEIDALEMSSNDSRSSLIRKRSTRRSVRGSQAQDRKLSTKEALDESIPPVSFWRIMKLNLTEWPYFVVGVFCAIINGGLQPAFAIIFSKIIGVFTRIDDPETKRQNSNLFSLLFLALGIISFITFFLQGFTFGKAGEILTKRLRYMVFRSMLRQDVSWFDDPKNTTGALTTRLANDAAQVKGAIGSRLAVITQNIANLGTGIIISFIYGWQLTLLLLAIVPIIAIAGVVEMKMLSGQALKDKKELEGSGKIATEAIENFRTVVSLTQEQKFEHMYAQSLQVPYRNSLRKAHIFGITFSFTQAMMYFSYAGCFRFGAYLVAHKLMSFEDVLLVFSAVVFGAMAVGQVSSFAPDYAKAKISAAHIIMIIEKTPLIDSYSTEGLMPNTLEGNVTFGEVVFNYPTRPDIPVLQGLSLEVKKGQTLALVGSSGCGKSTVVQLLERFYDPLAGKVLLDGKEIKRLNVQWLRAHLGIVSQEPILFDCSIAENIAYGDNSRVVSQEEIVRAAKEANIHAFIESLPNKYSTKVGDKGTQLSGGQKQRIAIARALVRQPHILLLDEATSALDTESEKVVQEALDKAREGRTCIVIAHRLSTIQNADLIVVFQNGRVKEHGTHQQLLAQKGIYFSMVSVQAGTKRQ", "type": "cell-based", "settings": "for Percent Inhibition (%) of the fluorescent substrate: P-gp, rhodamine-123 efflux, human cancer cells", "procedure,_shortened": "(§1)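 Human cancer cells overexpressing a transporter, plus parental cells, were analysed by flow cytometry for efflux of a fluorescent probe: rhodamine-123 for P-gp, mitoxantrone for BCRP, calcein-AM for MRP1. Conditions were untreated parental cells, expressing cells with a transporter-specific inhibitor, expressing cells with test compound at 20 or 50 µM, and untreated expressing cells. Fluorescence was recorded on 10,000 cells and expressed as percent inhibition.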"}, "MRP1 (ABCC1)": {"biological_target": "MRP1 (ABCC1) (Homo sapiens, UniProt P33527)", "sequence (P33527 whole entry)": "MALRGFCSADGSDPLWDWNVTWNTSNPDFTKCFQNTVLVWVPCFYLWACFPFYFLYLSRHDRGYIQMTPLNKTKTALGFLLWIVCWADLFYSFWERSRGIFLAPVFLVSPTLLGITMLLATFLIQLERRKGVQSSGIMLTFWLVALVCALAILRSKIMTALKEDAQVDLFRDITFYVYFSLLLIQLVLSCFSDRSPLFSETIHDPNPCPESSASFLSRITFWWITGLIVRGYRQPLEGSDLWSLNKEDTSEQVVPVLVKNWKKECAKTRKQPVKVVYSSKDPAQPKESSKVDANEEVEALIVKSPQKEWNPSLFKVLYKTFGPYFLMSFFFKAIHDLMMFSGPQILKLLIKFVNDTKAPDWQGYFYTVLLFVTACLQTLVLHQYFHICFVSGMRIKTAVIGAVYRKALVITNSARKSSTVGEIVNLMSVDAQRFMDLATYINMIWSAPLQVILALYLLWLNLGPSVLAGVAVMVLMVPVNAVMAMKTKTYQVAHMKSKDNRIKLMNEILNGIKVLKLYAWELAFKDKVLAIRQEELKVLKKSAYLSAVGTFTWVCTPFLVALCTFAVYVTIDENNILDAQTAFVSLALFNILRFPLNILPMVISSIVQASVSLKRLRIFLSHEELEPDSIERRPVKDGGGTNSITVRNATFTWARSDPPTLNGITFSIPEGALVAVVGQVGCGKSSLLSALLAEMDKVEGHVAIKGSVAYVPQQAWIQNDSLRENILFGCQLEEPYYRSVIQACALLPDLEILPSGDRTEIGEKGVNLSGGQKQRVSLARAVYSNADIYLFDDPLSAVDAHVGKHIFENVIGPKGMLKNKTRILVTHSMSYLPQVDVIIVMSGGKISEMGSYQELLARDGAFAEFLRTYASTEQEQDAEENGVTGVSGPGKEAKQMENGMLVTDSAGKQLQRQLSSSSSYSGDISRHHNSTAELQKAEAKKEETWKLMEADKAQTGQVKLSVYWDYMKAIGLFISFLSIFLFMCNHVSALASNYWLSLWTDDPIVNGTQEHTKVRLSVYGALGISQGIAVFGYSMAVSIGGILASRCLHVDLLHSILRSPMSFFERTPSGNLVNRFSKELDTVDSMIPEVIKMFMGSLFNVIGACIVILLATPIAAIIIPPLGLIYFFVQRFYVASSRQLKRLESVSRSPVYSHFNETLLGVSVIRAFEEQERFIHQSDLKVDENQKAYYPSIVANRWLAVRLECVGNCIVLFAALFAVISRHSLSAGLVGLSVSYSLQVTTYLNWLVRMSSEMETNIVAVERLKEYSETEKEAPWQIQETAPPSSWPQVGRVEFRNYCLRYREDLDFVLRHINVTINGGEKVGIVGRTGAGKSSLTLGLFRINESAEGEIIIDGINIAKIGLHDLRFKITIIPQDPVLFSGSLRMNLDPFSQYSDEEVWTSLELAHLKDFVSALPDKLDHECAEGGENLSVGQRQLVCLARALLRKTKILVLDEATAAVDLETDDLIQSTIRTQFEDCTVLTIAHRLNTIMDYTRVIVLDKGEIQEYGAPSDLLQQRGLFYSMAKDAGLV", "type": "cell-based", "settings": "for Percent Inhibition (%) of the fluorescent substrate: Mrp1, calcein-AM efflux, human cancer cells", "procedure,_shortened": "as §1"}, "BCRP (ABCG2)": {"biological_target": "T1, BCRP (ABCG2) (Homo sapiens, UniProt Q9UNQ0)", "T1 sequence (Q9UNQ0 1-655)": "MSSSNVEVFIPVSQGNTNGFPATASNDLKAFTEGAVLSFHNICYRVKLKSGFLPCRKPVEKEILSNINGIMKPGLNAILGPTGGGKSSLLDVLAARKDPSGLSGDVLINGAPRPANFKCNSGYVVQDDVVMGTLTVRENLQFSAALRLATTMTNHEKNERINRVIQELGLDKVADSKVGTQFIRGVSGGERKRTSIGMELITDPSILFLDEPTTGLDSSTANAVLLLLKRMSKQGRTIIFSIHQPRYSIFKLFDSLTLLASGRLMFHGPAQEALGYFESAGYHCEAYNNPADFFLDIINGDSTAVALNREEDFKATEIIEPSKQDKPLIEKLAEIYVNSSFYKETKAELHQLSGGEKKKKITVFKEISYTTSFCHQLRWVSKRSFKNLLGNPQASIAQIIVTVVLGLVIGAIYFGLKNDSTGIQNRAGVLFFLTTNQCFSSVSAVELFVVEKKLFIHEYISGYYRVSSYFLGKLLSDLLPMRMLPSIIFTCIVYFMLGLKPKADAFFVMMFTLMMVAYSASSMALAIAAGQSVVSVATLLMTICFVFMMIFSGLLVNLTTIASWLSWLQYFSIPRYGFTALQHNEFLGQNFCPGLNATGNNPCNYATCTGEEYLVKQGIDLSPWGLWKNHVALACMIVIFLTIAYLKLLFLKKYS", "type": "cell-based", "settings": "for Percent Inhibition (%) of the fluorescent substrate: BCRP, mitoxantrone efflux, human cancer cells", "procedure,_shortened": "as §1"}, "P-gp [1]": {"biological_target": "P-gp (Mus musculus, UniProt P21447)", "assay": "Ex vivo brain to plasma ratio of parent radioligand in P-gp knockout mice", "settings": "P-gp KO mice, 30 min after iv injection, n=3", "procedure,_shortened": "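Wild-type, P-gp KO, BCRP KO and P-gp/BCRP KO mice (n=3 per group, 25.3 ± 1.2 g) were anesthetised with 1.5% isoflurane in oxygen. Radioligand (166 ± 49 µCi; 826 ± 205 mCi/µmol) was given iv via tail-vein cannula. At 30 min, blood was taken by cardiac puncture and brain excised. Parent was quantified by reversed-phase radio-HPLC with γ-counting. Brain/plasma parent ratios were compared across groups (mean ± SEM).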"}, "P-gp [2]": {"biological_target": "P-gp (Homo sapiens, UniProt P08183)", "sequence (P08183 whole entry, the tested form may be a part)": "as the sequence (P08183 whole entry) above", "assay": "Human PET imaging at baseline and during tariquidar infusion", "type": "in vivo", "procedure,_shortened": "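Radioligand was given as a 376 ± 8 MBq bolus, followed by a 2-h dynamic PET with arterial sampling and HPLC metabolite separation. VT came from a three-tissue model including the acid metabolite, in six central regions. Paired one-tailed t-test.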"}, "[3]": {"settings": "humans, ref Ryu et al., 2007, cited from earlier work"}, "P-gp [4]": {"test_system": "P-gp", "settings": "rats pretreated with tariquidar; ref Choi et al., 2016; cited from earlier work"}}, "note": "Where two headings read alike, the source gives them in different places.", "data": [{"smiles": "COc1ccccc1N1CCN(CCN(C(=O)C2CCC(F)CC2)c2ccccn2)CC1", "note": "(stereo not shown) [FCWAY]", "values": [{"measurement": "Percent Inhibition (%) of the fluorescent substrate", "setting": "P-gp (ABCB1); 20 uM", "result": 0.8, "unit": "%"}, {"measurement": "Percent Inhibition (%) of the fluorescent substrate", "setting": "P-gp (ABCB1); 50 uM", "result": 4.0, "unit": "%"}, {"measurement": "Substrate status for transporter (in vitro substrate inhibition)", "setting": "P-gp (ABCB1); P-gp overexpressing human cancer cells", "result": "weak substrate"}, {"measurement": "Percent Inhibition (%) of the fluorescent substrate", "setting": "MRP1 (ABCC1); 20 uM", "result": 3.1, "unit": "%"}, {"measurement": "Percent Inhibition (%) of the fluorescent substrate", "setting": "MRP1 (ABCC1); 50 uM", "result": 5.4, "unit": "%"}, {"measurement": "Substrate status for transporter (in vitro substrate inhibition)", "setting": "MRP1 (ABCC1); MRP1 overexpressing human cancer cells", "result": "weak substrate"}, {"measurement": "Percent Inhibition (%) of the fluorescent substrate", "setting": "BCRP (ABCG2); 20 uM", "result": 6.8, "unit": "%"}, {"measurement": "Percent Inhibition (%) of the fluorescent substrate", "setting": "BCRP (ABCG2); 50 uM", "result": 8.6, "unit": "%"}, {"measurement": "Substrate status for transporter (in vitro substrate inhibition)", "setting": "BCRP (ABCG2); BCRP overexpressing human cancer cells", "result": "weak substrate"}]}, {"smiles": "COc1ccccc1N1CCN(CCN(C(=O)c2ccc(F)cc2)c2ccccn2)CC1", "note": "[MPPF, reference compound]", "values": [{"measurement": "Percent Inhibition (%) of the fluorescent substrate", "setting": "MRP1 (ABCC1); 20 uM", "result": 13.1, "unit": "%"}, {"measurement": "Percent Inhibition (%) of the fluorescent substrate", "setting": "MRP1 (ABCC1); 50 uM", "result": 19.9, "unit": "%"}]}, {"smiles": "COc1ccccc1N1CCN(CCN(C(=O)C2CCC([18F])CC2)c2ccccn2)CC1", "note": "(stereo not shown) [^18F-FCWAY]", "values": [{"measurement": "Brain uptake (brain to plasma ratio) in comparison to wild type mice", "setting": "P-gp [1]", "result": "increased"}, {"measurement": "Peak brain radioactivity uptake", "setting": "P-gp [2]; baseline, after bolus injection, healthy subjects", "result": "around 3 SUV"}, {"measurement": "Change of non-displaceable binding potential (BPND) after tariquidar", "setting": "P-gp [2]; i.v. tariquidar treatment, n=8", "result": "changed insignificantly"}, {"measurement": "Increase in mean distribution volume (VT) with tariquidar treatment", "setting": "P-gp [2]; tariquidar 2 or 4 mg/kg iv infusion, six brain regions, n=8", "result": "60–100%"}, {"measurement": "Time of peak uptake in brain", "setting": "[3]; with disulfiram administration", "result": "five to seven"}, {"measurement": "Time of peak in brain after injection", "setting": "[3]; without disulfiram", "result": "one to three"}]}, {"smiles": "O=C(O)[C@H]1CC[C@H]([18F])CC1", "note": "[^18F-FC]", "values": [{"measurement": "Estimated concentration in brain as percent of that of the parent radioligand", "setting": "P-gp [2]; during most of the scan, radiometabolite", "result": "2–3%"}, {"measurement": "Concentration in brain compared to the total radioactivity", "setting": "P-gp [2]; estimated by compartmental modeling, radiometabolite", "result": "~ 5%"}]}, {"smiles": "COc1ccccc1N1CCN(CCN(C(=O)C2CCC(C[18F])CC2)c2ccccn2)CC1", "note": "(stereo not shown) [^18F-Mefway]", "values": [{"measurement": "Increase of brain uptake after tariquidar pretreatment", "setting": "P-gp [4]", "result": 1.6, "unit": "fold"}]}, {"smiles": "CNC(=O)C(CCN1CCC(O)(c2ccc(Cl)cc2)CC1)(c1ccccc1)c1ccccc1", "note": "[dLop, desmethyl-loperamide, reference compound]", "values": [{"measurement": "Percent Inhibition (%) of the fluorescent substrate", "setting": "P-gp (ABCB1); 20 uM", "result": 10.0, "unit": "%"}, {"measurement": "Percent Inhibition (%) of the fluorescent substrate", "setting": "P-gp (ABCB1); 50 uM", "result": 25.0, "unit": "%"}]}]}
